In ChEMBL document CHEMBL3576808, “Phylum-specific regulation of resistomycin production in a Streptomyces sp. via microbial coculture” (J Nat Prod, 2015):
In brackets after ≈: the same amount, converted by molar mass. Activity calls are given as the source filed them. The rule behind the calls is not given here.

Experiments:
Enterococcus faecalis = experiment: Antimicrobial activity against Enterococcus faecalis ATCC 29212 assessed as inhibition of microbial growth at 50 ug/ml; type: functional, organism-based
[1] = system: Mycobacterium tuberculosis; experiment: Antimicrobial activity against Mycobacterium tuberculosis H37Rv assessed as inhibition of microbial growth at 50 ug/ml; type: functional, organism-based
Brucella neotomae = experiment: Antimicrobial activity against Brucella neotomae ATCC 23459 assessed as inhibition of microbial growth at 50 ug/ml; type: functional
How it was run: (§1)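 Single-dose growth-inhibition test at 50 μg/mL. Stock culture (50 μL) went into 10 mL tryptic soy broth and was shaken overnight at 37 °C; X. axonopodis was grown at 30 °C instead. OD was read at 625 nm and cells were adjusted to about 5 × 10^5 CFU per 100 μL well. Compound was added to a 100 μL final volume and plates were incubated overnight.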

[2] = Retention time of the compound by HPLC method; type: physicochemical
Firmicutes = experiment: Antimicrobial activity against Firmicutes K940; type: functional; details: Bacillota
How it was run: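 Growth-inhibition assay against the inducing Actinobacteria (E906) and Firmicutes (K940) coculture isolates. Dose-response testing gave the MIC values. Bacteria were grown overnight in tryptic soy broth with shaking and read by OD at 625 nm. Wells were adjusted to about 5 × 10^5 CFU per 100 μL, compound was added to a 100 μL final volume, and plates were incubated overnight.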

[3] = system: Burkholderia vietnamiensis; experiment: Antimicrobial activity against Burkholderia vietnamiensis ATCC BAA-248 assessed as inhibition of microbial growth at 50 ug/ml; type: functional; how it was run: as §1
Xanthomonas axonopodis = experiment: Antimicrobial activity against Xanthomonas axonopodis ATCC 8718 assessed as inhibition of microbial growth at 50 ug/ml; type: functional, organism-based; how it was run: as §1
Escherichia coli = experiment: Antimicrobial activity against Escherichia coli ATCC 25922 assessed as inhibition of microbial growth at 50 ug/ml; type: functional, organism-based; how it was run: as §1
Yersinia pestis = experiment: Antimicrobial activity against Yersinia pestis A1122 assessed as inhibition of microbial growth at 50 ug/ml; type: functional, organism-based
Pseudomonas aeruginosa = experiment: Antimicrobial activity against Pseudomonas aeruginosa ATCC 27853 assessed as inhibition of microbial growth at 50 ug/ml; type: functional, organism-based; how it was run: as §1

Structure (SMILES): Cc1cc(O)c2c3c4c(cc(O)c13)C(C)(C)C(=O)c1c(O)cc(O)c(c1-4)C2=O [HELIOMYCIN]
- inhibition (Enterococcus faecalis): inactive
- inhibition [1]: inactive
- inhibition (Brucella neotomae): inactive
- Retention_time [2]: 17.9 min
- MIC (Firmicutes): 0.25 µg/mL (≈ 0.664 µM)
- inhibition [3]: inactive
- inhibition (Xanthomonas axonopodis): inactive
- inhibition (Escherichia coli): inactive
- inhibition (Yersinia pestis): inactive
- inhibition (Pseudomonas aeruginosa): inactive
